Measured values reported in ChEMBL document CHEMBL4177625, “Ability of higenamine and related compounds to enhance glucose uptake in L6 cells” (Bioorg Med Chem, 2017).
The source made the active and inactive calls. The calls are words filed in the database; no cut-off is given here.

How the values were obtained:
Type in all cases: functional
[1] = molecular target: Beta-2 adrenergic receptor (Rattus norvegicus, UniProt P10608); test: Agonist activity at beta2 adrenergic receptor in rat L6 cell lysate assessed as increase in intracellular 2-deoxyglucose uptake preincubated for 4 hrs followed by 2-deoxyglucose addition measured after 20 mins by fluorescence-based enzymatic assay relative to control
Procedure, shortened: (§1)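 L6 rat myoblasts (JCRB9081) were grown in DMEM with 10% FBS at 37°C under 10% CO2. At confluence they were differentiated in DMEM with 2% horse serum for 6–8 days. Cells were serum-starved, then exposed to sample in serum-free DMEM for 4 h, with 100 nM insulin as the positive control. They were rinsed in KRPH buffer pH 7.4 and given 1 mM 2-deoxyglucose for 20 min. After washing, cells were lysed in 0.05 M NaOH and lysate 2-deoxyglucose was quantified enzymatically by fluorescence.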

[2] = molecular target: Beta-2 adrenergic receptor (Rattus norvegicus) (UniProt P10608); test: Agonist activity at beta2 adrenergic receptor in rat L6 cell lysate assessed as increase in intracellular 2-deoxyglucose uptake at 0.5 to 100 uM preincubated for 4 hrs followed by 2-deoxyglucose measured after 20 mins by fluorescence-based enzymatic assay relative to control; procedure, shortened: as §1
[3] = molecular target: Beta-2 adrenergic receptor (Rattus norvegicus) (UniProt P10608); test: Agonist activity at beta2 adrenergic receptor in rat L6 cell lysate assessed as increase in intracellular 2-deoxyglucose uptake at 100 uM preincubated for 4 hrs followed by 2-deoxyglucose measured after 20 mins by fluorescence-based enzymatic assay relative to control; procedure, shortened: as §1
[4] = molecular target: Beta-2 adrenergic receptor (Rattus norvegicus) (UniProt P10608); test: Agonist activity at beta2 adrenergic receptor in rat L6 cell lysate assessed as increase in intracellular 2-deoxyglucose uptake at 0.1 to 100 uM preincubated for 4 hrs followed by 2-deoxyglucose measured after 20 mins by fluorescence-based enzymatic assay relative to higenamine
Procedure, shortened: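 Differentiated L6 rat myotubes (2% horse serum, 6–8 days post-confluence) serum-starved, then exposed to sample in serum-free DMEM for 4 h; insulin 100 nM as positive control. Rinsed with KRPH buffer (pH 7.4), given 1 mM 2-deoxyglucose for 20 min, washed thrice, lysed in 0.05 M NaOH; lysate 2-deoxyglucose measured enzymatically by fluorescence.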

[5] = molecular target: Beta-2 adrenergic receptor (Rattus norvegicus) (UniProt P10608); test: Agonist activity at beta2 adrenergic receptor in rat L6 cell lysate assessed as increase in intracellular 2-deoxyglucose uptake at more than 5 uM preincubated for 4 hrs followed by 2-deoxyglucose measured after 20 mins by fluorescence-based enzymatic assay relative to control; procedure, shortened: as §1
[6] = molecular target: Beta-2 adrenergic receptor (Rattus norvegicus) (UniProt P10608); test: Agonist activity at beta2 adrenergic receptor in rat L6 cell lysate assessed as increase in intracellular 2-deoxyglucose uptake at 10 to 100 uM preincubated for 4 hrs followed by 2-deoxyglucose measured after 20 mins by fluorescence-based enzymatic assay relative to control; procedure, shortened: as §1
[7] = molecular target: Beta-2 adrenergic receptor (Rattus norvegicus) (UniProt P10608); test: Agonist activity at beta2 adrenergic receptor in rat L6 cell lysate assessed as increase in intracellular 2-deoxyglucose uptake at 0.1 to 100 uM preincubated for 4 hrs followed by 2-deoxyglucose measured after 20 mins by fluorescence-based enzymatic assay relative to control; procedure, shortened: as §1

Sequence of Beta-2 adrenergic receptor (Rattus norvegicus) (P10608 whole entry, looked up): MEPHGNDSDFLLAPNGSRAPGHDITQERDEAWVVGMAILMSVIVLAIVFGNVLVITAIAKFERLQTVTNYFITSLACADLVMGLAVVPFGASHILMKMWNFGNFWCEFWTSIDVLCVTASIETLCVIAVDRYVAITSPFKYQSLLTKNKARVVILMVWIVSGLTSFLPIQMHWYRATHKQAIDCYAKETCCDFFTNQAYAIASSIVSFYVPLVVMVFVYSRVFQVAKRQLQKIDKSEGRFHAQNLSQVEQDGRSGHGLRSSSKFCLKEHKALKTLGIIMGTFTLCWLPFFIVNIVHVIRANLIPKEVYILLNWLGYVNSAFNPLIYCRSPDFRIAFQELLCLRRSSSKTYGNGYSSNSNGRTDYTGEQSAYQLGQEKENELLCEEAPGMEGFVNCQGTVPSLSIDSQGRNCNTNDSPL
Sequence of Beta-2 adrenergic receptor (P10608 whole entry): as the sequence (P10608 whole entry, looked up) above

With `Oc1ccc(C[C@@H]2NCCc3cc(O)c(O)cc32)cc1` [(-)-HIGENAMINE] the EC50 [1] was 0.6 µM.

In the case of `CN1CCc2cc(O)c(O)cc2C1Cc1ccc(O)cc1` (stereo unspecified), the Activity [2] is reported as “Active” and the fold change (FC) [3] is reported as 1.2.

With `COc1cc2c(cc1O)CCNC2Cc1ccc(O)cc1` (stereo unspecified) the Activity [2] was “Active” and the fold change (FC) [3] was 1.2.

With `COc1cc2c(cc1O)C(Cc1ccc(O)cc1)NCC2` (stereo unspecified) the fold change (FC) [2] was 1.6 and the Activity [4] was 40%.

For `Oc1ccc(CC2NCCc3cc(O)c(O)cc32)cc1` (stereo unspecified), the fold change (FC) [5] was over 2 and the Activity [6] was “Active”.

`Oc1ccc(C[C@H]2NCCc3cc(O)c(O)cc32)cc1` [(+)-HIGENAMINE] gave an EC50 [1] of 4.5 µM.

With `OC[C@H]1O[C@@H](Oc2ccc(C[C@@H]3NCCc4cc(O)c(O)cc43)cc2)[C@H](O)[C@@H](O)[C@@H]1O` the EC50 [1] was 1.3 µM.

For `OC[C@H]1O[C@@H](Oc2ccc(C[C@H]3NCCc4cc(O)c(O)cc43)cc2)[C@H](O)[C@@H](O)[C@@H]1O`, the EC50 [1] was 9 µM.

With `COc1cc2c(cc1OC)C(Cc1ccc(O)cc1)NCC2` (stereo unspecified) the Activity [7] was “Active”.

For `NC[C@H](O)c1ccc(O)c(O)c1`, the Activity [6] was “Active”.

For `CNC[C@H](O)c1ccc(O)c(O)c1`, the Activity [6] was “Active”.

`COc1ccc(CC2NCCc3cc(O)c(O)cc32)cc1` (stereo unspecified) was tested, and the Activity [7] was “Active”.
